Reference: ChEMBL document CHEMBL1143109, “Discovery of novel orally active ureido NPY Y5 receptor antagonists” (Bioorg Med Chem Lett, 2008)

Key:
[1] = molecular target: Neuropeptide Y receptor type 5 (Homo sapiens, UniProt Q15761); experiment: Displacement of [125]PYY from human chimeric NPY Y5 receptor expressed in CHOK1 cells; format: cell-based; details: cho-k1
How it was run: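 Binding to human chimeric Y5 receptor expressed in CHO-K1 cells; Ki values are the average of two determinations.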

Rattus norvegicus = experiment: Blockade of D-Trp[34]-NPY-induced food intake in po dosed rat; format: functional
[2] = molecular target: T1, Neuropeptide Y receptor type 5 (Rattus norvegicus) (UniProt Q63634); experiment: Antagonist activity at rat NPY Y5 receptor expressed in HEK293 cells assessed as inhibition of forskolin-stimulated cAMP production; format: functional, cell-based
T1 sequence (whole entry): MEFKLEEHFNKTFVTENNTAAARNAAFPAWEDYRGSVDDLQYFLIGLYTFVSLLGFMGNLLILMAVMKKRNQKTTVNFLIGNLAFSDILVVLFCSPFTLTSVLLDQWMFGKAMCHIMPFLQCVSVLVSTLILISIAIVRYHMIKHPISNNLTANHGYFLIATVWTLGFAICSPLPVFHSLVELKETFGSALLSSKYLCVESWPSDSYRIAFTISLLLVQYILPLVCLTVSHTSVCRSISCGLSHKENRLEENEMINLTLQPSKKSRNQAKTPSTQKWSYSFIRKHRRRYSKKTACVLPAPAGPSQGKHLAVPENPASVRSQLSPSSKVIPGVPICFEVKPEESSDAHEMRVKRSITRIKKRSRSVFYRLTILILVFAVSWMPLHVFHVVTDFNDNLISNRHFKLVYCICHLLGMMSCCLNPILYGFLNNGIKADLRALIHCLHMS
How it was run: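 HEK293 cells expressing rat NPY Y5 receptor. Functional antagonism measured as the ability to overcome NPY inhibition of forskolin-stimulated cAMP production; reported as Kb.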

Neuropeptide Y receptor type 5, sequence (Q15761 whole entry, looked up): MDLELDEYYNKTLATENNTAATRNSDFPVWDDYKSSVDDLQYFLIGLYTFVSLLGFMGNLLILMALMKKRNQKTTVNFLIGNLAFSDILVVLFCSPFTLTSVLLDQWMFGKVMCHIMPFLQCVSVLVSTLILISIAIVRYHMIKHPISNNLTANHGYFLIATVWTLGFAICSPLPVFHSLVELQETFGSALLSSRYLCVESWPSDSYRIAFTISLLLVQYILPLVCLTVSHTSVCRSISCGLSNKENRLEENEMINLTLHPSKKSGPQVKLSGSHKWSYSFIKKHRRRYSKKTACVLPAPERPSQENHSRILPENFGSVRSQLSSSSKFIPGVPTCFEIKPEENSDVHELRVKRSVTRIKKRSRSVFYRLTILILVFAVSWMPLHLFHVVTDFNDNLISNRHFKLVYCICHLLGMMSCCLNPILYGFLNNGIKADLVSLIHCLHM

SMILES | Ki [1] | Kb [2] | ED50 (Rattus norvegicus)
CN(C(=O)NC1CCN(c2ccc(Br)cc2)CC1)C1CCN(S(C)(=O)=O)CC1 | 0.819 µM |  | 
CN(C(=O)NC1CCN(c2ccccc2F)CC1)C1CCN(S(C)(=O)=O)CC1 | 0.088 µM |  | 
CN(C(=O)NC1CCN(c2ccccc2)CC1)C1CCN(S(C)(=O)=O)CC1 | 0.303 µM |  | 
CN(C(=O)NC1CCN(c2ccc(F)c(Cl)c2)CC1)C1CCN(S(C)(=O)=O)CC1 | 0.16 µM |  | 
CC(=O)N1CCC(N(C)C(=O)N[C@H]2CC[C@H](c3ccccc3)CC2)CC1 | 0.059 µM |  | 
CC(=O)c1cccc(N2CCC(NC(=O)N(C)C3CCN(S(C)(=O)=O)CC3)CC2)c1 | 0.164 µM |  | 
CCS(=O)(=O)N1CCC(N(C)C(=O)NC2CCN(c3cc(F)cc(F)c3)CC2)CC1 | 0.0028 µM |  | 
CCC(=O)N1CCC(N(C)C(=O)NC2CCN(c3cc(F)cc(F)c3)CC2)CC1 | 0.0063 µM |  | 
CN(C(=O)NC1CCN(c2cccc(Cl)c2)CC1)C1CCN(S(C)(=O)=O)CC1 | 0.013 µM |  | 
CN(C(=O)N[C@H]1CC[C@H](c2ccccc2)CC1)C1CCN(S(C)(=O)=O)CC1 | 0.052 µM |  | 
CCS(=O)(=O)N1CCC(N(C)C(=O)N[C@H]2CC[C@H](c3cc(F)cc(F)c3)CC2)CC1 | 0.00075 µM |  | 
CCCS(=O)(=O)N1CCC(N(C)C(=O)NC2CCN(c3cc(F)cc(F)c3)CC2)CC1 | 0.0034 µM |  | 
CCCC(=O)N1CCC(N(C)C(=O)N[C@H]2CC[C@H](c3cc(F)cc(F)c3)CC2)CC1 (stereo in doubt; 21h) | 0.0024 µM |  | 
CC(=O)N1CCC(N(C)C(=O)NC2CCN(c3cc(F)cc(F)c3)CC2)CC1 | 0.0074 µM |  | 
CN(C(=O)N[C@H]1CC[C@@H](c2ccccc2)CC1)C1CCN(S(C)(=O)=O)CC1 | 0.5 µM |  | 
Cc1cccc(N2CCC(NC(=O)N(C)C3CCN(S(C)(=O)=O)CC3)CC2)c1 | 0.02 µM |  | 
CCC(=O)N1CCC(N(C)C(=O)N[C@H]2CC[C@H](c3cc(F)cc(F)c3)CC2)CC1 | 0.0015 µM |  | 
CC(=O)N1CCC(N(C)C(=O)N[C@H]2CC[C@@H](c3ccccc3)CC2)CC1 | > 1 µM |  | 
CN(C(=O)NC1CCN(c2ccc(Cl)cc2)CC1)C1CCN(S(C)(=O)=O)CC1 | 0.13 µM |  | 
CCCC(=O)N1CCC(N(C)C(=O)NC2CCN(c3cc(F)cc(F)c3)CC2)CC1 | 0.0059 µM |  | 
CN(C(=O)NC1CCN(c2ccc(Cl)c(Cl)c2)CC1)C1CCN(S(C)(=O)=O)CC1 | 0.048 µM |  | 
CN(C(=O)NC1CCN(c2cccc(Br)c2)CC1)C1CCN(S(C)(=O)=O)CC1 | 0.0088 µM |  | 
CN(C(=O)NC1CCN(c2cc(Cl)cc(Cl)c2)CC1)C1CCN(S(C)(=O)=O)CC1 | 0.0011 µM |  | 
COc1cccc(N2CCC(NC(=O)N(C)C3CCN(S(C)(=O)=O)CC3)CC2)c1 | 0.311 µM |  | 

Second part, led by results:

Ki [1] | Kb [2] | SMILES | ED50 (Rattus norvegicus)
0.0012 µM |  | CN(C(=O)N[C@H]1CC[C@H](c2cc(F)cc(F)c2)CC1)C1CCN(S(C)(=O)=O)CC1 | 
0.002 µM |  | CCCC(=O)N1CCC(N(C)C(=O)N[C@H]2CC[C@H](c3cc(F)cc(F)c3)CC2)CC1 (stereo in doubt; 21e) | 
0.052 µM |  | Cc1ccccc1N1CCC(NC(=O)N(C)C2CCN(S(C)(=O)=O)CC2)CC1 | 
0.027 µM |  | CN(C(=O)NC1CCN(c2cccc(C#N)c2)CC1)C1CCN(S(C)(=O)=O)CC1 | 
0.0032 µM |  | CN(C(=O)NC1CCN(c2cc(F)cc(F)c2)CC1)C1CCN(S(C)(=O)=O)CC1 | 
0.312 µM |  | CN(C(=O)NC1CCN(c2ccc(F)c(F)c2)CC1)C1CCN(S(C)(=O)=O)CC1 | 
0.0032 µM |  | CC(C)S(=O)(=O)N1CCC(N(C)C(=O)NC2CCN(c3cc(F)cc(F)c3)CC2)CC1 | 
0.0026 µM |  | CC(C)C(=O)N1CCC(N(C)C(=O)NC2CCN(c3cc(F)cc(F)c3)CC2)CC1 | 
0.035 µM |  | CN(C(=O)NC1CCN(c2cccc(F)c2)CC1)C1CCN(S(C)(=O)=O)CC1 | 
0.0004 µM | 0.0004 µM | CN(C(=O)Nc1ccc(-c2cc(F)cc(F)c2)cc1)C1CCN(S(C)(=O)=O)CC1 | 0.4 mg/kg
0.405 µM |  | CN(C(=O)NC1CCN(c2cccnc2)CC1)C1CCN(S(C)(=O)=O)CC1 | 
0.799 µM |  | CN(C(=O)NC1CCN(c2ccc(F)cc2)CC1)C1CCN(S(C)(=O)=O)CC1 | 
